# In the library only some 1.5% were active in any assay of this set; here they are far more common.
# PG9 binder – binders of HIV-1 gp120 antibody PG9, primary screen, biochemical, TR-FRET | 360,000 tested, 0.43% active | TR-FRET gp120-PG9 antibody binding | AID 624416, 2012 | inhibition, % at 6.7 µM | HIV-1 gp120 / PG9 antibody interaction; in the data active = inhibition above about 8.5%
# NR2E3 ag-1 – NR2E3 agonists in two-hybrid cells, primary screen, cell-based, luminescence, CHO-S, Gal4-NCOR/VP16-NR2E3; AID 602229, 2012; luciferase; 360,000 tested, 0.35% active; inhibition of corepressor binding, % at 3.98 µM;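 active = inhibition above the mean of all tested compounds plus 3 SD, cut at about 70% in these data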;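 also: 0% = DMSO with NR2E3 transfected cells and 100% = cells lacking NR2E3 construct; higher means lower luciferase signal from less NR2E3 corepressor binding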
# NR2E3 ag-2 – inhibitors of NR2E3-RetCOR corepressor binding, primary screen, NR2E3 agonist project, biochemical, TR-FRET, GST-NR2E3, biotin-RetCOR. 320,000 tested, 0.12% active. 1536-well. AID 2300, 2010. Photoreceptor-specific nuclear receptor (Homo sapiens), Q9Y5X4. inhibition of corepressor binding, % at 4.78 µM;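 active = percent inhibition above the cutoff of mean plus 3 SD of all tested compounds, set per screening campaign, cut at about 20% in these data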;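 also: 0% = DMSO wells and 100% = biotin wells as full block of FRET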
#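 Test system – NR2E3–RetCOR corepressor complex · Quantity – NR2E3 fusion 1.35 nM · Buffer or medium – Tris pH 7.5 · Incubation – Compound–protein incubation for 5 h at 4 °C · Technique – TR-FRET, Eu(K)-anti-GST donor, streptavidin-D2 acceptor, ex 340, em 617/671 nm · Evaluation – percent inhibition of 671/617 nm emission ratio versus biotin and DMSO controls · Plate – 1536-well format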
# Rev-erbA mod – modulators of Rev-erb alpha DNA binding, primary screen, biochemical, FITC-DNA, fluorescence polarization, uHTS | Rev-erbα–FITC-DNA binding, 90 min | 370,000 tested, 0.79% active | AID 1259318, 2017 | activity, % at 10 µM | Nuclear receptor subfamily 1 group D member 1 (Homo sapiens), P20393;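 active = activity above about 14%, limit read from the data; passing the limit was not always enough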;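 also: 0% = DMSO wells with 35 nM protein and 100% = DMSO wells with 750 nM protein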
# Target sequence (P20393 whole entry, looked up): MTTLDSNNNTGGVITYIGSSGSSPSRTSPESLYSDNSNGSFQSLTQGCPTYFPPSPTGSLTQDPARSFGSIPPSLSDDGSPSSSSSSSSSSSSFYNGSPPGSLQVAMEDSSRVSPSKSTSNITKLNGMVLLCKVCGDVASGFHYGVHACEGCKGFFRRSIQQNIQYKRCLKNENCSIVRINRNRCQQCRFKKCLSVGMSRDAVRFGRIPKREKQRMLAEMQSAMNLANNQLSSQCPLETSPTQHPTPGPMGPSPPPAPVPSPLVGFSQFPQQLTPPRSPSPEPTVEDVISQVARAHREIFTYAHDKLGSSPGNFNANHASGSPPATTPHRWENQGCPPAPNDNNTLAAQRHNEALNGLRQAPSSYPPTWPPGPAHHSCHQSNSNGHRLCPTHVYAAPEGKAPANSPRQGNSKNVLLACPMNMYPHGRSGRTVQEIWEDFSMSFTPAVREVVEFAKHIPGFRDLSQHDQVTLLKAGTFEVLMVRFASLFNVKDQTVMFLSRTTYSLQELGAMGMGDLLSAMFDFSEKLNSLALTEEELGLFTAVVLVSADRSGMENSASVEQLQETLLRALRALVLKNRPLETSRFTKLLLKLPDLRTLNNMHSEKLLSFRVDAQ
# NR1D1 mod conf – modulators of Rev-erb alpha DNA binding, confirmation, biochemical, FITC-DNA, fluorescence polarization, single point | shares compounds with Rev-erbA mod | 3,000 tested, 61% active | activation, % at 25 µM | AID 1259319, 2017 | 90 min;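 active = activation at or above a set limit, or at least 3 SD above the negative control mean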;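 also: 0% = 35 nM protein with DMSO and 100% = 750 nM protein high control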
# RORg DNA counter – modulation of RORgamma DNA binding, dose response, counter-screen for Rev-erb alpha modulator project, biochemical, fluorescence polarization, FITC-DNA; shares compounds with Rev-erbA mod; purified RORgamma protein-FITC-DNA binding; IC50, µM; 910 tested, 8% active; AID 1259320, 2017;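 active = Compounds whose fitted half-maximal concentration for disrupting protein-DNA binding is below 10 micromolar; the record names Rev-erb in its text, so the target is in doubt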
# Starred values were filed as active, the others as inactive; nt = no result shown; ! = not confirmed by another sample.
SMILES,PG9 binder,NR2E3 ag-1,NR2E3 ag-2,Rev-erbA mod,NR1D1 mod conf,others
Cc1ccc2nsnc2c1NC(=O)c1sc2ccccc2c1Cl,5,-14,5,31*,32*,RORg DNA counter=>40
CCOC(=O)N1CCN(C(=O)C[C@H]2C[C@@]3(C(=O)OC)C(=C[C@H](C(C)C)O[C@@H]3C3CC3)N(CCc3ccc(OC)c(OC)c3)C2=O)CC1,nt,nt,nt,-3,nt,
Cc1ccc(NC(=O)CSc2nc3ccccc3c3nc4ccccc4n23)cc1,3,-42,-2,58*,10,
COc1cccc(NS(=O)(=O)c2ccc3[nH]cc(C(=O)NCCC(C)C)c(=O)c3c2)c1,8,6,1,2,nt,
COc1ccc(S(=O)(=O)N2CCc3ccccc32)cc1C(=O)Nc1ccc(NC(C)=O)cc1,1,-27,nt,58*,41*,RORg DNA counter=>40
O=C(NCc1ccncc1)Nc1ccc2c(c1)OCO2,-1,-7,2,-4,nt,
Cc1ccccc1CN1CCCCC(NC(=O)Nc2cccc(F)c2)C1=O (stereo not given),nt,nt,nt,5,nt,
CC(NS(=O)(=O)c1cccc(Cl)c1)C(=O)Nc1ccc(-c2nc3ccccc3s2)cc1 (stereo not given),0,-122,1,30*,10,
Cc1c(N=C2N=C(NC(=O)c3cccs3)c3ccccc32)c(=O)n(-c2ccccc2)n1C,0,0,1,18*,16,
CC(=O)Nc1ccc(S(=O)(=O)Nc2ccn(Cc3ccccc3Cl)n2)cc1,-2,-7,nt,15*,-3,
COc1ccc2cc(C(=O)Nc3ccc(S(N)(=O)=O)cc3)sc(=O)c2c1OC,1,7,-31,26*,37*,RORg DNA counter=>40
O=C1CN(c2nc(-c3ccccc3)c3ccccc3n2)c2ccccc2N1,1,13,-3,34*,15,
CCc1nc(SCC(=O)Nc2nccs2)c2oc3ccccc3c2n1,6,8,-2,15*,18*,
CCOc1ccc(C(=O)OCC(=O)NCCCc2ccccc2)cc1,1,-13,2,-2,nt,
COCC(=O)N1[C@H](CO)[C@@H](c2ccc(-c3cccnc3)cc2)[C@H]1CN(C)S(=O)(=O)c1ccccc1[N+](=O)[O-],nt,nt,nt,0,nt,
COc1ccc(CN2CCN(CCc3ccccc3)C(CCO)C2)c(O)c1 (stereo not given),5,5,-3,16*,-1,
COc1ccc(C(C(=O)N(C)C2CCCC2)N(Cc2ccc(F)cc2)C(=O)c2csc3ccc(Cl)cc23)cc1OC (stereo not given),nt,nt,nt,4,nt,
CC(=O)Nc1ccc(S(=O)(=O)N2CCN(Cc3nc4sc(C)c(C)c4c(=O)[nH]3)CC2)cc1,3,-12,-2,31*,16,
Cc1cc(N2CCN(C(c3ccccc3)c3ccccc3)CC2)n2ncnc2n1,1,-24,4,-6,nt,
Cc1cc(C)c(C#N)c(SCc2nnc(-c3ccccc3[N+](=O)[O-])o2)n1,2,-96,3,-1,nt,
CCN(CC)C(=O)CC[C@H]1CC[C@]2(CCCN(Cc3ccccc3)C2)O1,nt,nt,nt,3,nt,
COC(=O)CSc1nc2cc(OC)ccc2cc1C#N,2,-196,-2,7,nt,
COc1cccc2c1C(=O)c1c(O)c3c(c(O)c1C2=O)C[C@@](O)(C(=O)CO)C[C@@H]3OC1CC(N)C(O)C(C)O1 (stereo not given in full),-13,-65,nt,-13,nt,
CC1CCCC(NC(=O)CSC2=Nc3ccccc3C3CC=NN23)C1C (stereo not given),-1,-14,5,17*,0,
Fc1ccc(-c2nc3ccc(Br)cn3c2Cc2cccc(F)c2)cc1,-1,-26,nt,-3,nt,
SMILES,PG9 binder,NR2E3 ag-1,NR2E3 ag-2,Rev-erbA mod,NR1D1 mod conf,others
CC(C)CCSc1nc(N)c(C#N)cc1C#N,-1,-43,6,104*,96*,RORg DNA counter=>40
COC(=O)c1cc(C#N)c(NCc2ccc(Cl)cc2Cl)nc1C,-1,-4,2,24*,7,
Cn1cc(/C=C2\SC(=O)NC2=S)c2ccccc21,-9,-27,3,27*,17,
NS(=O)(=O)c1ccc(CCNC(=O)c2cc3ccccc3s2)cc1,-1,7,-1,23*,6,
O=C(OCCN1C(=O)c2ccccc2C1=O)c1ccc(S(=O)(=O)N2CCCCCC2)cc1,1,-14,-2,3,nt,
CCC(C)Sc1ccc(-c2nc3cc(C)ccn3c2NC2CCCCC2)cc1 (stereo not given),6,-16,nt,20*!,19*,
CCN(CC)C(=O)CC[C@@H]1CC[C@]2(CCCN(Cc3nccs3)C2)O1,nt,nt,nt,1,nt,
CN(C)c1ccc(C(=O)NC2CCCCN(Cc3ccc(Cl)cc3)C2=O)cc1 (stereo not given),nt,nt,nt,2,nt,
CC(C)Cc1nc2sc3c(=O)[nH]cnc3c2c2c1CCC2,4,-3,1,38*,9,
Cc1ccc(C(=O)Nc2nnc(-c3ccc(C(C)(C)C)cc3)s2)cc1,-1,-31,1,26*,3,
COc1ccc2c(C(c3ccccc3O)C3CCCN3S(=O)(=O)c3ccc(C)cc3)cn(C)c2c1 (stereo not given),nt,nt,nt,-5,nt,
CCOC(=O)Cc1nc(N2CCN(Cc3cccc4c3OCO4)CC2)c2c(C)c(C(=O)OCC)sc2n1,nt,nt,nt,5,nt,
CN(C)c1ccc(N=C/C=C2/N(C)c3ccccc3C2(C)C)cc1,-21,-13,nt,25*,16,
C#CCOCCOCCOCCNc1nc(N2CCN(C(=O)[C@H](CCCCN)n3cc([C@@H](N)C(C)CC)nn3)CC2)nc(N2CCN(C(=O)[C@H](CCCCN)n3cc([C@@H](N)C(C)CC)nn3)CC2)n1 (stereo not given in full),nt,nt,nt,3,nt,
CCOC(=O)c1sc2nc(C)nc(NC3CCC(O)CC3)c2c1C (stereo not given),-2,-10,-1,24*,3,
CN(CC(=O)Nc1ccc(Cl)cc1)S(=O)(=O)c1ccc2c(c1)n(C)c(=O)c(=O)n2C,0,-25,0,63*,43*,RORg DNA counter=>40
O=C(OCC#CCSc1nnc(-c2cccc3ccccc23)o1)c1ccc(F)nc1,nt,nt,nt,0,nt,
CN1C(=O)/C(=C/C=C2\SCCN2C)N(C)C1=S,-37,-16,nt,51*,22*,
c1ccc(CNc2nc(-c3ccccc3)nc3ccccc23)cc1,-2,-27,0,1,nt,
O=C(/C=C\Nc1ccc(Cl)cn1)c1ccc(Br)cc1,-1,-52,-3,67*,10,
Cc1cccc(N(C(=O)c2snc(C(N)=O)c2N)C(C(=O)NCC2CCCO2)c2ccc(N(C)C)cc2)c1 (stereo not given),0,-14,1,46*,14,
CC(=NNc1cc(C)c2ccccc2n1)c1ccccn1,-2,nt,nt,1,nt,

# Compound activity from PubChem.
